Reference: PubChem BioAssay AID623895 (Broad Institute, 2012)
Active and inactive are the calls of the source.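 How the source made its calls: active means compounds with an ATP-loss curve whose half-maximal dose stays within twice the top dose, in every run; inconclusive means mixed run calls, weak flat effects or poor fits; inactive means the rest, including opposite-direction effects.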

Assay: cytotoxicity in ldlA[mSR-BI] CHO cells, dose response, cytotoxicity control for SR-BI HDL uptake inhibitor project, cell-based, 24 h, ATP luminescence, dry powder, set 6 (AID 623895)
Details: ldlA[mSR-BI] CHO cells viability, ATP luminescence, 24 h; at 35 µM (top of the series)
Summary of the method: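 Material: ldlA[mSR-BI] cells; Input: 4,000 cells per well; Measured by: cell Titer Glo luminescence reporting cellular ATP; Schedule: 24 h at 37 °C, read after 10 min; Dosing: Eight-point compound dose series.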

Row | Structure (SMILES) | activity change, negative = cytotoxicity
1 | C[C@@H]1CN([C@H](C)CO)C(=O)c2cc(NC(=O)Cc3cn(C)c4ccccc34)ccc2O[C@H]1CN(C)S(=O)(=O)c1ccc(Cl)cc1 | -19.8% (inactive)
2 | C[C@@H]1CN([C@H](C)CO)C(=O)c2cc(NS(C)(=O)=O)ccc2O[C@H]1CN(C)S(=O)(=O)c1ccc(Cl)cc1 | -14.8% (inactive)
3 | COc1cc(OC)cc(C(=O)Nc2nc(-c3ccc4c(c3)CCN4C(=O)CN3CCOCC3)cs2)c1 | 3.74% (inactive)
4 | CO[C@H]1CN(C)C(=O)c2ccc(NC(=O)C3CCCC3)cc2OC[C@@H](C)N(C(=O)CC2CC2)C[C@@H]1C | -11.9% (inactive)
5 | C[C@@H]1CN([C@H](C)CO)C(=O)c2cc(NS(=O)(=O)c3ccccc3)ccc2O[C@H]1CN(C)S(=O)(=O)c1ccc(Cl)cc1 | -8.14% (inactive)
6 | C[C@@H]1CN([C@H](C)CO)C(=O)c2cc(NC(=O)Cc3cn(C)c4ccccc34)ccc2O[C@H]1CN(C)S(=O)(=O)c1cccs1 | -7.16% (inactive)
7 | COc1ccc(-c2nnn(CC(=O)N(C3CCCCC3)C(C)C(=O)NC3CCCCC3)n2)cc1OC (configuration not stated) | -9.26% (inactive)
8 | C[C@@H]1CN([C@H](C)CO)C(=O)c2cc(NC(=O)Cc3cn(C)c4ccccc34)ccc2O[C@H]1CN(C)S(=O)(=O)c1ccc(F)cc1 | -29.1% (inactive)
9 | C[C@@H]1CN([C@H](C)CO)C(=O)c2cc(NC(=O)Cc3cn(C)c4ccccc34)ccc2O[C@H]1CN(C)Cc1ccc2c(c1)OCO2 | -15% (inactive)
10 | C[C@@H]1CN([C@H](C)CO)C(=O)c2cc(NC(=O)Cc3cn(C)c4ccccc34)ccc2O[C@H]1CN(C)Cc1ccccc1 | -31.2% (inactive)
11 | COc1ccc2c(c1)CC(C1(O)C(=O)N(C)c3ccccc31)C2=O (configuration not stated) | -9.47% (inactive)
12 | C[C@@H]1CN([C@@H](C)CO)C(=O)Cc2cc(NS(=O)(=O)c3cn(C)cn3)ccc2O[C@@H]1CN(C)Cc1ccc(Cl)c(Cl)c1 | -6.37% (inactive)
13 | C[C@H](CO)N1C[C@H](C)[C@H](CN(C)C)Oc2c(NS(C)(=O)=O)cccc2C1=O | 4.96% (inactive)
14 | C[C@@H]1CN([C@@H](C)CO)C(=O)c2cc(NC(=O)NC3CCCCC3)ccc2O[C@H]1CN(C)Cc1ccncc1 | 5.45% (inactive)
15 | Cc1ccccc1-c1ccc2c(c1)O[C@@H](CN(C)C(=O)Nc1ccc(F)cc1)[C@H](C)CN([C@@H](C)CO)S2(=O)=O | -23.7% (inactive)
16 | C[C@@H]1CN([C@H](C)CO)C(=O)c2cc(NC(=O)Cc3cn(C)c4ccccc34)ccc2O[C@H]1CN(C)C(=O)Nc1ccccc1 | -12.4% (inactive)
17 | C[C@@H]1CN([C@@H](C)CO)C(=O)Cc2cc(NS(=O)(=O)c3cn(C)cn3)ccc2O[C@H]1CN(C)Cc1ccc(Cl)c(Cl)c1 | 3.09% (inactive)
18 | COc1ccc(CN(C)C[C@@H]2Oc3ccc(NC(=O)Cc4cn(C)c5ccccc45)cc3C(=O)N([C@H](C)CO)C[C@H]2C)cc1 | -17.6% (inactive)
19 | C[C@@H]1CN([C@H](C)CO)C(=O)c2cc(NS(=O)(=O)c3cn(C)cn3)ccc2O[C@H]1CN(C)S(=O)(=O)c1ccc(Cl)cc1 | 1.24% (inactive)
20 | C[C@@H]1CN([C@H](C)CO)C(=O)c2cc(NC(=O)Nc3ccc(F)cc3)ccc2O[C@H]1CN(C)S(=O)(=O)c1ccc(Cl)cc1 | -20.6% (inactive)
21 | CNC[C@@H]1OCCCC[C@@H](C)Oc2ccc(NS(=O)(=O)c3ccc(Cl)cc3)cc2C(=O)N([C@H](C)CO)C[C@H]1C | -5.46% (inactive)

Row | Structure (SMILES) | activity change, negative = cytotoxicity
22 | O=C(C[C@@H]1CC[C@@H](NC(=O)CC2CC2)[C@H](CO)O1)NCc1ccc(Cl)cc1 | -2.93% (inactive)
23 | C[C@@H]1CN([C@H](C)CO)C(=O)c2cc(NC(=O)CCCN(C)C)ccc2O[C@H]1CN(C)S(=O)(=O)c1ccc(Cl)cc1 | 15.7% (inactive)
24 | C[C@@H]1CN([C@H](C)CO)C(=O)c2cc(NC(=O)Cc3cn(C)c4ccccc34)ccc2O[C@H]1CN(C)S(C)(=O)=O | -4.79% (inactive)
25 | COc1ccc(NC(=O)Nc2ccc3c(c2)C(=O)N([C@H](C)CO)C[C@@H](C)[C@H](CN(C)S(=O)(=O)c2ccc(Cl)cc2)O3)cc1 | -15.6% (inactive)
26 | C[C@@H]1CN([C@H](C)CO)C(=O)c2cc(NC(=O)C3CCCCC3)ccc2O[C@H]1CN(C)S(=O)(=O)c1ccccc1Cl | -18.6% (inactive)
27 | C[C@H](CO)N1C[C@H](C)[C@@H](CN(C)S(=O)(=O)c2ccc(Cl)cc2)Oc2ccc(NC(=O)Cc3cn(C)c4ccccc34)cc2C1=O | -25.3% (inactive)
28 | C[C@@H]1CN([C@H](C)CO)C(=O)c2cc(NC(=O)Cc3cn(C)c4ccccc34)ccc2O[C@H]1CN(C)C(=O)Nc1cccc2ccccc12 | -4.64% (inactive)
29 | C[C@@H]1CN([C@H](C)CO)C(=O)c2cc(NC(=O)Cc3cn(C)c4ccccc34)ccc2O[C@@H]1CN(C)S(=O)(=O)c1ccc(Cl)cc1 | -21.3% (inactive)
30 | C[C@@H]1CN([C@H](C)CO)C(=O)c2cc(NC(=O)Cc3cn(C)c4ccccc34)ccc2O[C@H]1CN(C)Cc1ccc(-c2ccccc2)cc1 | -34.9% (inactive)
31 | C[C@@H]1CN([C@@H](C)CO)C(=O)Cc2cc(NC(=O)CCCN(C)C)ccc2O[C@H]1CN(C)Cc1ccncc1 | 0.314% (inactive)
32 | C[C@@H]1CN([C@H](C)CO)C(=O)c2cc(NC(=O)C3CC3)ccc2O[C@H]1CN(C)S(=O)(=O)c1ccc(Cl)cc1 | -13% (inactive)
33 | O=C1C2C3C=CC(C3)C2C(=O)N1c1cccc(N2C(=O)C3C4C=CC(C4)C3C2=O)n1 (configuration not stated) | -8.55% (inactive)
34 | CCCNC(=O)N(C)C[C@@H]1Oc2cc(-c3cncnc3)ccc2S(=O)(=O)N([C@@H](C)CO)C[C@@H]1C | -5.43% (inactive)
35 | C[C@@H]1CN([C@H](C)CO)C(=O)c2cc(NC(=O)Nc3cccc4ccccc34)ccc2O[C@H]1CN(C)S(=O)(=O)c1ccc(Cl)cc1 | -10.4% (inactive)
36 | C[C@@H]1CN([C@H](C)CO)C(=O)c2cc(NC(=O)Cc3cn(C)c4ccccc34)ccc2O[C@H]1CN(C)C(=O)NC1CCCCC1 | 5.85% (inactive)
37 | COc1ccc(S(=O)(=O)Nc2ccc3c(c2)C(=O)N([C@H](C)CO)C[C@@H](C)[C@H](CN(C)S(=O)(=O)c2ccc(Cl)cc2)O3)cc1 | -22.9% (inactive)
38 | C[C@@H]1CN([C@H](C)CO)C(=O)c2cc(NC(=O)Cc3cn(C)c4ccccc34)ccc2O[C@H]1CN(C)C(=O)Nc1ccc(C(F)(F)F)cc1 | -31.9% (inactive)
39 | C[C@@H]1CN([C@H](C)CO)C(=O)c2cc(NC(=O)Cn3cnnn3)ccc2O[C@H]1CN(C)S(=O)(=O)c1ccc(Cl)cc1 | 10.5% (inactive)
40 | Cc1noc(C)c1NC(=O)Nc1ccc2c(c1)C(=O)N([C@H](C)CO)C[C@@H](C)[C@H](CN(C)S(=O)(=O)c1ccc(Cl)cc1)O2 | -7.8% (inactive)
41 | CC(C)CN(C(=O)COC(=O)C12CC3CC(CC(O)(C3)C1)C2)C1CCS(=O)(=O)C1 (configuration not stated) | -14.1% (inactive)
42 | C[C@@H]1CN([C@H](C)CO)C(=O)c2cc(NC(=O)CCN3CCOCC3)ccc2O[C@H]1CN(C)S(=O)(=O)c1ccc(Cl)cc1 | 19.5% (inactive)
